Measured values taken from ChEMBL document CHEMBL3232816, “Substituted E-3-(3-indolylmethylene)1,3-dihydroindol-2-ones with antiproliferative activity. Study of the effects on HL-60 leukemia cells” (2014).
Active and inactive are the calls of the source. No cut-off for these calls is given here.

Legend:
HL-60 [1] = experiment: Cell cycle arrest in human HL60 cells assessed as accumulation at G0-G1 phase at 1 uM after 24 hrs by propidium iodide staining-based flow cytometric analysis (reference value: 32.4%); format: functional
HL-60 [2] = experiment: Cytotoxicity against human HL60 cells assessed as growth inhibition at 1 uM measured up to 48 hrs; format: functional, cell-based
How it was run: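 HL-60 cells, RPMI 1640 with 10% fetal calf serum and 2 mM glutamine, 37 °C, 5% CO2. Cells received 1 μM compound diluted from a 10 mmol/L DMSO stock; controls got equal DMSO. Viable cells were counted daily to follow total cell number. Means ± s.e.m. of three determinations.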

HL-60 [3] = experiment: Effect on autophagy in human HL60 cells by LC3 protein processing assay; format: functional, cell-based
[4] = Cytotoxicity against human CNS cancer cells after 48 hrs; format: functional; conditions: Cancer cell lines
How it was run: (§1)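 NCI 60-line panel. Compounds were dissolved in DMSO and tested at five 10-fold dilutions, the highest 10^-4 M (10^-3 M where footnoted), over 48 h of incubation. The readouts were GI50, TGI and LC50 in μM, with the panel mean also given. Only compounds passing a 10^-5 M single-dose prescreen were tested; some were repeated and averaged over two experiments.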

HL-60 [5] = experiment: Cell cycle arrest in human HL60 cells assessed as accumulation at G2-M phase at 1 uM after 24 hrs by propidium iodide staining-based flow cytometric analysis (reference value: 10.7%); format: functional
[6] = Cytotoxicity against human prostate cancer cells after 48 hrs; format: functional; conditions: Cancer cell lines; how it was run: as §1
HL-60 [7] = experiment: Induction of apoptosis in human HL60 cells assessed as increase in caspase proteolytic activity using DEVD as substrate at 1 uM after 24 hrs by fluorometric analysis; format: functional, cell-based
How it was run: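 After 24 h exposure of HL-60 cells to 1 μM compound or DMSO vehicle, DEVD-hydrolysing caspase (DEVDase) activity was measured fluorometrically in cell extracts. Means ± s.e.m. of three determinations.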

[8] = Cytotoxicity against human colon cancer cells after 48 hrs; format: functional; conditions: Cancer cell lines; how it was run: as §1
[9] = Cytotoxicity against human melanoma cells after 48 hrs; format: functional; conditions: Melanoma cell; how it was run: as §1
HL-60 [10] = experiment: Induction of apoptosis in human HL60 cells assessed as increase in oxidative stress at 1 uM after 24 hrs by DCFDA staining; format: functional, cell-based
How it was run: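 Intracellular peroxides in HL-60 cells treated 24 h with 1 μM compound or DMSO. Cells were loaded with 5 μM DCF-DA for 30 min at 37 °C, then DCF fluorescence was acquired by flow cytometry with logarithmic amplification. Means ± s.e.m., n=3.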

[11] = Cytotoxicity against human renal cancer cells after 48 hrs; format: functional; conditions: Cancer cell lines; how it was run: as §1
HL-60 [12] = experiment: Effect on autophagy in human HL60 cells by acridine orange staining; format: functional, cell-based
[13] = Cytotoxicity against human NSCLC cells after 48 hrs; format: functional; how it was run: as §1
[14] = Cytotoxicity against human leukemia cells after 48 hrs; format: functional; conditions: Leukemia cell; how it was run: as §1
HL-60 [15] = experiment: Induction of apoptosis in human HL60 cells assessed as increase in intracellular free Ca2+ level at 1 uM after 24 hrs by INDO-1/AM probe-based fluorometric analysis; format: functional, cell-based
How it was run: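 They were stained with 5 μM INDO-1/AM, excited at 346 nm, and emission read at 405/485 nm. Rmin came from 5 mM EDTA/EGTA plus 5 μM digitonin, Rmax from 10 mM CaCl2. Free Ca2+ was calculated with Kd […]. Means ± s.e.m., n=3.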

HL-60 [16] = experiment: Cell cycle arrest in human HL60 cells assessed as accumulation at S phase at 1 uM after 24 hrs by propidium iodide staining-based flow cytometric analysis (reference value: 56.9%); format: functional
HL-60 [17] = experiment: Induction of apoptosis in human HL60 cells assessed as increase in intracellular free Mg2+ level at 1 uM after 24 hrs by Mag-Fura2 probe-based fluorometric analysis; format: functional, cell-based
How it was run: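 They were loaded with 5 μM Mag-Fura2 for 60 min at 37 °C in the dark, washed, and held 45 min at room temperature. Emission at 510 nm was read with excitation at 335/370 nm. Rmin came from 5 mM EDTA/EGTA then 0.1% Triton X-100, Rmax from MgSO4. Free Mg2+ was calculated with Kd 2.1 mM, in triplicate.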

[18] = Cytotoxicity against human breast cancer cells after 48 hrs; format: functional; conditions: Cancer cell lines; how it was run: as §1
[19] = Cytotoxicity against human ovarian cancer cells after 48 hrs; format: functional; conditions: Cancer cell lines; how it was run: as §1
HL-60 [20] = experiment: Induction of apoptosis in human HL60 cells assessed as early apoptotic cells at 1 uM after 24 hrs by annexin V-FLUOS staining-based flow cytometric analysis (reference value: 4%); format: functional
[21] = read-out: LC50 (the source's name)

Which results are given for `COc1ccc(CCn2c(Cl)c(/C=C3/C(=O)Nc4ccccc43)c3ccccc32)cc1`?
Activity (HL-60 [1]): 16.7%; growth inhibition (GI) (HL-60 [2]): Active; Activity (HL-60 [3]): Active; GI50 [4]: 0.34 µM; TGI [4]: 8.32 µM; CC50 [4, 21]: 58.9 µM; Activity (HL-60 [5]): 69.3%; GI50 [6]: 0.35 µM; TGI [6]: 19.5 µM; CC50 [6, 21]: 55 µM; Activity (HL-60 [7]): Active; GI50 [8]: 0.28 µM; TGI [8]: 1.82 µM; CC50 [8, 21]: 52.5 µM; GI50 [9]: 0.46 µM; LC50 [9]: 63.1 µM; TGI [9]: 9.12 µM; Activity (HL-60 [10]): Active; GI50 [11]: 0.48 µM; LC50 [11]: 72.4 µM; TGI [11]: 18.6 µM; Activity (HL-60 [12]): Active; GI50 [13]: 0.43 µM; LC50 [13]: 74.1 µM; TGI [13]: 15.1 µM; GI50 [14]: 0.35 µM; TGI [14]: 15.5 µM; Activity (HL-60 [15]): Active; Activity (HL-60 [16]): 14%; Activity (HL-60 [17]): Active; GI50 [18]: 0.32 µM; TGI [18]: 6.31 µM; GI50 [19]: 0.34 µM; LC50 [19]: 69.2 µM; TGI [19]: 13.5 µM; Activity (HL-60 [20]): 50%
